Data set [1] is described as follows: Cytotoxicity against human MDA-MB-231 cells. The class given is functional, cell-based.
Data set [2] in a line: Cytotoxicity against human HeLa cells. Type of data set: functional, cell-based.
Data set [3] in a line: Cytotoxicity against human HepG2 cells by MTT assay. The class given is functional, cell-based. The essentials:
(§1)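 Microculture tetrazolium (MTT) assay on a panel of human carcinoma cell lines: colon HCT-116, hepatocellular HepG2, gastric BGC-823, NSCLC NCI-H1650, ovarian A2780, melanoma A375, lung adenocarcinoma A549, breast MCF-7 and pancreatic Capan2. IC50 values are reported in μM.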

The test system of data set [4] is Xanthomonas euvesicatoria. Kind of data set: Antibacterial activity against Xanthomonas vesicatoria ATCC 11633 by broth dilution colorimetric assay. Type of data set: functional. Put shortly: (§2)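 Modified broth dilution colorimetric assay in 96-well plates, run against a plant- and human-pathogen panel. Both MIC and median inhibitory concentration (IC50) were determined. Streptomycin sulfate served as the positive control.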
For orientation: Dilution methods test growth across graded concentrations, often in twofold steps.

The test system of another data set is Bacillus subtilis. Description: Antibacterial activity against Bacillus subtilis ATCC 11562 by broth dilution colorimetric assay. Type of data set: functional. Put shortly:
as §2

Data set [5] is described as follows: Cytotoxicity against human HCT116 cells by MTT assay. The following applies: HCT-116. Type of data set: functional, cell-based. The essentials:
as §1
A general note: Formazan colour is commonly taken as a measure of viable cells.

In data set [6] the test system is Pseudomonas amygdali pv. lachrymans. Kind of data set: Antibacterial activity against Pseudomonas lachrymans ATCC 11921 by broth dilution colorimetric assay. Type of data set: functional. Put shortly: as §2
Data set [7] has as its system Agrobacterium tumefaciens. Description: Antibacterial activity against Agrobacterium tumefaciens ATCC 11158 by broth dilution colorimetric assay. The class given is functional. Put shortly: as §2
The next data set deals with Pyricularia oryzae. Description: Antifungal activity against Magnaporthe oryzae assessed as inhibition of spore germination after 8 hrs by microscopic analysis. Type of data set: functional. Put shortly: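 Spores taken from 7-day-old M. oryzae cultures (2 × 10^6 spores per mL). Compound in 10% aqueous ethanol was mixed 1:1 with the spore suspension on a concave slide and kept in a dark moist chamber at 25 °C for 8 h. Germination was counted by microscope. Inhibition % = [(Gc − Gt)/Gc] × 100 against 10% ethanol control, with triplicates. IC50 was obtained by linear regression; carbendazim served as positive control.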

The nature of data set [8]: Cytotoxicity against human MOLT3 cells. Conditions: MOLT-3. The class given is functional, cell-based.
The nature of data set [9]: Cytotoxicity against human BGC823 cells by MTT assay. Type of data set: functional, cell-based. Conditions: BGC-823. The essentials:
as §1

A short description of data set [10]: Cytotoxicity against human A549 cells. The class given is functional, cell-based.
Data set [11] can be described thus: Cytotoxicity against human HuCCa1 cells. Type of data set: functional, cell-based. Conditions: HuCC-A1.
Data set [12] is described as follows: Cytotoxicity against human T47D cells. The class given is functional, cell-based.
A short description of data set [13]: Cytotoxicity against human HepG2 cells. Type of data set: functional, cell-based.
Data set [14] is described as follows: Antibacterial activity against Ralstonia solanacearum ATCC 11696 by broth dilution colorimetric assay. The class given is functional, Ralstonia solanacearum K60-1. The essentials: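 Modified broth dilution colorimetric assay in 96-well plates, reporting both minimum inhibitory concentration (MIC) and median inhibitory concentration (IC50). Streptomycin sulfate served as positive control.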

A short description of data set [15]: Cytotoxicity against human NCI-H1650 cells by MTT assay. The class given is functional, cell-based. The essentials:
as §1

The nature of data set [16]: Cytotoxicity against human A2780 cells by MTT assay. Type of data set: functional, cell-based. Put shortly:
as §1

Data set [17] is described as follows: Cytotoxicity against human MRC5 cells. Type of data set: toxicity, cell-based.
The subject of data set [18] is Staphylococcus haemolyticus. Kind of data set: Antibacterial activity against Staphylococcus haemolyticus ATCC 29970 by broth dilution colorimetric assay. The class given is functional. Put shortly:
as §2

This passage reports IC50 and MIC results from ChEMBL document CHEMBL3865820, “Bioactive Dibenzo-α-pyrone Derivatives from the Endophytic Fungus Rhizopycnis vagum Nitaf22” (J Nat Prod, 2016).

Converted amounts (≈) assume the structure as drawn.

What is called IC50 is the midpoint of a concentration-inhibition curve. In general, MIC refers to the lowest concentration that inhibits growth of the organism. The low end stands for greater potency, the high end for weaker potency. With `COC1=C(Cl)[C@](C)(O)c2c(oc(=O)c3c(O)cc(OC)cc23)C1=O`, the IC50 in [1] was 1.1 to 12.6 µM; in [2], 1.1 to 12.6 µM; in data set [3], 5.9 µM; in the data set on Bacillus subtilis, 21.6 µg/mL (≈ 61.2 µM); in data set [5], 4.2 µM; in the data set on Pyricularia oryzae, 12 µg/mL (≈ 34 µM). For the same molecule, the IC50 in [8] was 1.1 to 12.6 µM; in data set [9] it was 7.8 µM; in data set [10], 1.1 to 12.6 µM; in data set [11], 1.1 to 12.6 µM; in data set [12], 1.1 to 12.6 µM; in [13], 1.1 to 12.6 µM. In addition, the figures for the IC50 in data set [15], in [16] and in data set [17] were 3.2 µM, 3.6 µM and 1.1 to 12.6 µM, respectively. Also, the MIC was greater than 200 µg/mL in data set [4]; 50 µg/mL (≈ 142 µM) against Bacillus subtilis; greater than 200 µg/mL in [6]; greater than 200 µg/mL in data set [7]; greater than 200 µg/mL in data set [14]; greater than 200 µg/mL in data set [18].
